Structures can show the parent of a compound that is named as a salt.
What was measured:
[1] = biological target: Acetylcholinesterase (Homo sapiens, UniProt P22303); assay: Inhibition of human AChE using acetylthiocholine iodide as substrate preincubated with enzyme for 30 mins followed by substrate addition by Ellman's method
[2] = species on record: Homo sapiens; assay: Inhibition of HFIP-pretreated human amyloid beta (1 to 42) self aggregation at 10 uM incubated for 36 to 48 hrs by thioflavin-T based fluorescence method relative to control; conditions: time 36-48 hrs
Method in brief: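 HFIP-pretreated Aβ1-42 (1.5 µM) incubated with compound (10 µM) and thioflavin-T (10 µM final) at room temperature with continuous shaking for 36–48 h. Fluorescence (ex 440/em 490 nm) read every 3 min. Percent inhibition compared with Aβ + DMSO control, run in quadruplicate. Three independent experiments, mean ± SD, one-way ANOVA with Bonferroni test.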

[3] = biological target: Cholinesterase (Homo sapiens, UniProt P06276); assay: Inhibition of human BuchE using butyrylthiocholine iodide as substrate preincubated for 30 mins followed by substrate addition by Ellman's method
Cholinesterase, sequence (P06276 whole entry): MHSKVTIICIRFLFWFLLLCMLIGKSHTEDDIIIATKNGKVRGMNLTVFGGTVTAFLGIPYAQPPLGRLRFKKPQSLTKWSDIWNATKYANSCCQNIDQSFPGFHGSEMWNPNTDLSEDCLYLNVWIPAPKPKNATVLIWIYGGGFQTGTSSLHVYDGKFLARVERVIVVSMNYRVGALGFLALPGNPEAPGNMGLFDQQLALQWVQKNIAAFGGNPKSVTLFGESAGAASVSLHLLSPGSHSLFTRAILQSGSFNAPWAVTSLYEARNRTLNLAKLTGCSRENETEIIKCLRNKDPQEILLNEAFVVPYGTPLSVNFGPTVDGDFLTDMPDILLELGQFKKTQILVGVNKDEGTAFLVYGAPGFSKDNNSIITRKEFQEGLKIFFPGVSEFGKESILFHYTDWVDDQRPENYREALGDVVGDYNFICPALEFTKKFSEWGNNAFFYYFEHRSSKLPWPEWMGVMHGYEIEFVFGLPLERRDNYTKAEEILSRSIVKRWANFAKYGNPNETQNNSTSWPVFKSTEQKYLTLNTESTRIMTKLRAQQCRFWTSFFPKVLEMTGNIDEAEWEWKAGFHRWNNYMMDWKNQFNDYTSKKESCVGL

[4] = biological target: T1, Amine oxidase [flavin-containing] B (Homo sapiens, UniProt P27338); assay: Inhibition of human recombinant microsomal MAO-B expressed in baculovirus-infected BTI-TN-5B1-4 cells assessed as inhibition of H2O2 production using p-tyramine as substrate preincubated for 15 mins followed by substrate addition by Amplex Red reagent based fluorescence analysis
T1 sequence (P27338 whole entry): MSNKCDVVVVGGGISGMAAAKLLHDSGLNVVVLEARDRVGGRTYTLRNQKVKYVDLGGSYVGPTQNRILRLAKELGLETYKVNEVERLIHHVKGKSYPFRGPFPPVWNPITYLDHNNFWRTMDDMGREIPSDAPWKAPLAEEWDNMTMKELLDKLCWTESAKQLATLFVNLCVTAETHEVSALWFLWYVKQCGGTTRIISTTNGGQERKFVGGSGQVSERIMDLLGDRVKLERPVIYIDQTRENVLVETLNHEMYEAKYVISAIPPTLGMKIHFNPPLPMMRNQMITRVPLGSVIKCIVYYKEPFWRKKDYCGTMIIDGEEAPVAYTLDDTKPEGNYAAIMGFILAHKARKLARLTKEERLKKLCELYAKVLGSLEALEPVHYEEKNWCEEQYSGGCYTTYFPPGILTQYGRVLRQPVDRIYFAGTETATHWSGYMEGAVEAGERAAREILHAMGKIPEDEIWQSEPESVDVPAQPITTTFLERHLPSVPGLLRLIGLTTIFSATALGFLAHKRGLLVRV
Method in brief: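 Recombinant human MAO-A or MAO-B (insect-cell microsomes) preincubated with compound 15 min at 37 °C in 50 mM sodium phosphate, pH 7.4, 0.05% Triton X-114. Reaction started with 1 mM p-tyramine, 250 µM Amplex Red and 2 U/mL HRP (final concentrations). Resorufin fluorescence (ex 530/em 590 nm) followed for 20 min at 37 °C, duplicates. Blank-corrected residual activity; IC50 from a four-parameter Hill fit.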

[5] = biological target: T2, Amine oxidase [flavin-containing] A (Homo sapiens, UniProt P21397); assay: Inhibition of human recombinant microsomal MAO-A expressed in baculovirus-infected BTI-TN-5B1-4 cells assessed as inhibition of H2O2 production using p-tyramine as substrate preincubated for 15 mins followed by substrate addition by Amplex Red reagent based fluorescence analysis
T2 sequence (P21397 whole entry): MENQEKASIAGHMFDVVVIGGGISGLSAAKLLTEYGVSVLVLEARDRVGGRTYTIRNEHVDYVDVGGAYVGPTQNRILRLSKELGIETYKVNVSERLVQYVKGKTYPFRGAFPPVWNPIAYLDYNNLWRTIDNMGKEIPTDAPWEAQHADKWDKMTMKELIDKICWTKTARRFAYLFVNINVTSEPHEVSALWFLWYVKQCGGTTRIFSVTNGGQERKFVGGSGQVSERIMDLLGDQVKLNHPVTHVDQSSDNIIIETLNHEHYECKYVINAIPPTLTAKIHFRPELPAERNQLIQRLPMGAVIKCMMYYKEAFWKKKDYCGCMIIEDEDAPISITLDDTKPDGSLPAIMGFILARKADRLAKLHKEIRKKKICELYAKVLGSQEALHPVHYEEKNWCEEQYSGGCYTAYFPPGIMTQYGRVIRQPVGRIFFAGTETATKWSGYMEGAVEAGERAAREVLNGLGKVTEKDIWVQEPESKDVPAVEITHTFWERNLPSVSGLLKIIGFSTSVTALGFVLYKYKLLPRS

Acetylcholinesterase, sequence (P22303 whole entry): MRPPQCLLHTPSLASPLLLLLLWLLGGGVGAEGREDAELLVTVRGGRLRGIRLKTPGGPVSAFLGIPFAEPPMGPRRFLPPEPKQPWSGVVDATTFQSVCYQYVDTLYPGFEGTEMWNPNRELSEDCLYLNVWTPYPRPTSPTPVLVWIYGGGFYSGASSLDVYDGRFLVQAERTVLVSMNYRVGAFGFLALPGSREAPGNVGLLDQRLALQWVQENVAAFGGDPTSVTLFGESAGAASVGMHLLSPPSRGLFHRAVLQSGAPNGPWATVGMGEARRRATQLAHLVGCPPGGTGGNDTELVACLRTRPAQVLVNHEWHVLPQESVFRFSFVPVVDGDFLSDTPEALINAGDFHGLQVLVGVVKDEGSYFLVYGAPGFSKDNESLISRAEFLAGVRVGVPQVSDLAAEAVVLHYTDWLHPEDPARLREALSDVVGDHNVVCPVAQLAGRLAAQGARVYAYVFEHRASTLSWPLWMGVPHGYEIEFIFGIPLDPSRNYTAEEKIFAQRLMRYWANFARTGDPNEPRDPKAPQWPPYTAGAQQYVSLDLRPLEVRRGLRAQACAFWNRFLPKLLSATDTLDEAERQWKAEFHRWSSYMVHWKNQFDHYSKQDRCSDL

| Structure (SMILES) | IC50 [1] [µM] | inhibition [2] [%] | IC50 [3] [µM] | IC50 [4] [µM] | IC50 [5] [µM] |
| --- | --- | --- | --- | --- | --- |
| C#CCN[C@@H]1CCc2ccccc21 [RASAGILINE MESYLATE] | > 100 | < 20 | > 100 |  |  |
| CCN(C)C(=O)OCC1CCCN(Cc2ccccc2)C1 (stereo not drawn) | 96.6 |  | 7.23 | > 100 | > 100 |
| C#CCN1CCCC(COC(=O)Nc2ccccc2)C1 (stereo not drawn) | > 100 |  | 29.6 | > 100 | > 100 |
| CCN(C)C(=O)OC1CCN(Cc2ccccc2)CC1 | > 100 |  | > 100 | > 100 | > 100 |
| C#CCN1CCC(COC(=O)Nc2ccc(C(C)C)cc2)CC1 | > 100 |  | 24.3 | 0.316 | > 100 |
| OCC1CCN(Cc2ccccc2)CC1 | > 100 |  | > 100 | > 100 | > 100 |
| C#CCN1CCC(COC(=O)Nc2ccccc2)CC1 | > 100 |  | 14.4 | 10.3 | > 100 |
| CC(C)c1ccc(NC(=O)OCC2CCN(C3Cc4ccccc4C3)CC2)cc1 | 4.08 |  | > 100 | > 100 | > 100 |
| OC1CCN(Cc2ccccc2)CC1 | > 100 |  | > 100 | > 100 | > 100 |
| C#CCN1CCCC(COC(=O)N(C)CC)C1 (stereo not drawn) | > 100 |  | > 100 | > 100 | > 100 |
| C#CCN1CCC(COC(=O)N(C)CC)CC1 | > 100 |  | > 100 | > 100 | > 100 |
| O=C(Nc1ccccc1)OC1CCN(Cc2ccccc2)CC1 | > 100 |  | 6.55 | > 100 | > 100 |
| O=C(Nc1ccccc1)OCC1CCCN(Cc2ccccc2)C1 (stereo not drawn) | 67.1 |  | 0.52 | 39.5 | > 100 |
| OCC1CCCN(C2Cc3ccccc3C2)C1 (stereo not drawn) | > 100 |  | > 100 | > 100 | > 100 |
| C#CCN1CCC(OC(=O)Nc2ccccc2)CC1 | > 100 |  | 19.1 | > 100 | > 100 |
| OCC1CCCN(Cc2ccccc2)C1 (stereo not drawn) | > 100 |  | > 100 | > 100 | > 100 |
| O=C(Nc1ccccc1)OCC1CCN(C2Cc3ccccc3C2)CC1 | > 100 |  | 1.43 | > 100 | > 100 |
| C#CCN1CCC(OC(=O)N(C)CC)CC1 | > 100 |  | 11.4 | > 100 | > 100 |
| C#CCN1CCC(CO)CC1 | > 100 |  | > 100 | > 100 | > 100 |
| OCC1CCN(C2Cc3ccccc3C2)CC1 | > 100 |  | > 100 | > 100 | > 100 |
| CCN(C)C(=O)OC1CCCN(Cc2ccccc2)C1 (stereo not drawn) | > 100 |  | 21 | > 100 | > 100 |
| CC(C)c1ccc(NC(=O)OCC2CCCN(C3Cc4ccccc4C3)C2)cc1 (stereo not drawn) | 18.7 |  | 0.442 | > 100 | > 100 |
| OC1CCCN(C2Cc3ccccc3C2)C1 (stereo not drawn) | > 100 |  | > 100 | > 100 | > 100 |
| C#CCN1CCCC(OC(=O)Nc2ccc(C(C)C)cc2)C1 (stereo not drawn) | > 100 |  | > 100 | 71.8 | > 100 |

| Structure (SMILES) | IC50 [1] [µM] | inhibition [2] [%] | IC50 [3] [µM] | IC50 [4] [µM] | IC50 [5] [µM] |
| --- | --- | --- | --- | --- | --- |
| COc1cc2c(cc1OC)C(=O)C(CC1CCN(Cc3ccccc3)CC1)C2 (stereo not drawn) |  | < 20 |  |  |  |
| C#CCN1CCCC(COC(=O)Nc2ccc(C(C)C)cc2)C1 (stereo not drawn) | > 100 |  | 17.8 | 2.86 | > 100 |
| C#CCN1CCCC(O)C1 (stereo not drawn) | > 100 |  | > 100 | > 100 | > 100 |
| CC(C)c1ccc(NC(=O)OC2CCCN(C3Cc4ccccc4C3)C2)cc1 (stereo not drawn) | 7.91 |  | > 100 | > 100 | > 100 |
| CCN(C)C(=O)OCC1CCN(Cc2ccccc2)CC1 | 72 |  | 46 | > 100 | > 100 |
| O=C(Nc1ccccc1)OCC1CCCN(C2Cc3ccccc3C2)C1 (stereo not drawn) | > 100 |  | 0.18 | > 100 | > 100 |
| C#CCN1CCC(O)CC1 | > 100 |  | > 100 | > 100 | > 100 |
| O=C(Nc1ccccc1)OC1CCCN(Cc2ccccc2)C1 (stereo not drawn) | > 100 |  | 0.46 | 33.3 | > 100 |
| CC(C)c1ccc(NC(=O)OC2CCN(Cc3ccccc3)CC2)cc1 | > 100 |  | 1.74 | > 100 | > 100 |
| CCN(C)C(=O)OC1CCN(C2Cc3ccccc3C2)CC1 | > 100 |  | 40.8 | > 100 | > 100 |
| CCN(C)C(=O)OCC1CCN(C2Cc3ccccc3C2)CC1 | > 100 |  | 4.46 | > 100 | > 100 |
| CCN(C)C(=O)Oc1cccc([C@H](C)N(C)C)c1 [RIVASTIGMINE TARTRATE] |  | < 20 |  | > 100 |  |
| O=C(Nc1ccccc1)OC1CCN(C2Cc3ccccc3C2)CC1 | 19.2 |  | 18.1 | > 100 | > 100 |
| CC(C)c1ccc(NC(=O)OCC2CCCN(Cc3ccccc3)C2)cc1 (stereo not drawn) | 15.1 |  | 0.118 | > 100 | > 100 |
| CCN(C)C(=O)OC1CCCN(C2Cc3ccccc3C2)C1 (stereo not drawn) | > 100 |  | 9.69 | > 100 | > 100 |
| Oc1ccc(/C=C/c2cc(O)cc(O)c2)cc1 |  | 86.6 |  |  |  |
| C#CCN1CCCC(CO)C1 (stereo not drawn) | > 100 |  | > 100 | > 100 | > 100 |
| CC(C)c1ccc(NC(=O)OC2CCN(C3Cc4ccccc4C3)CC2)cc1 | 2.31 |  | > 100 | > 100 | > 100 |
| C#CCN1CCCC(OC(=O)Nc2ccccc2)C1 (stereo not drawn) | > 100 |  | 84.5 | > 100 | > 100 |
| CCN(C)C(=O)OCC1CCCN(C2Cc3ccccc3C2)C1 (stereo not drawn) | > 100 |  | 9.39 | > 100 | > 100 |
| C#CCN1CCCC(OC(=O)N(C)CC)C1 (stereo not drawn) | > 100 |  | > 100 | > 100 | > 100 |
| OC1CCN(C2Cc3ccccc3C2)CC1 | > 100 |  | > 100 | > 100 | > 100 |
| OC1CCCN(Cc2ccccc2)C1 (stereo not drawn) | > 100 |  | > 100 | > 100 | > 100 |
| CC(C)c1ccc(NC(=O)OC2CCCN(Cc3ccccc3)C2)cc1 (stereo not drawn) | > 100 |  | 3.25 | 29.3 | > 100 |

Reference: ChEMBL document CHEMBL4765308, “N-alkylpiperidine carbamates as potential anti-Alzheimer's agents” (Eur J Med Chem, 2020)
